Results published in ChEMBL document CHEMBL1136745 (J Med Chem, 2003).
≈ marks a conversion by molar mass, not a printed value.

Legend:
[1] = The octanol/water partition coefficient of [3H]azietomidate; type: physicochemical
Method in brief: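 Octanol/water two-phase mixture shaken in amber vial, settled 12 h, radiolabel partition measured.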

[2] = Solubility in 0.05 M Tris-HCl buffer, pH 7.4; type: physicochemical; conditions: read-out: S
Method in brief: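 Excess compound shaken 3 h in 0.05 M Tris-HCl pH 7.4, centrifuged 10000g for 3 min, concentration read at 350 nm.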

[3] = target: Nicotinic acetylcholine receptor alpha1/beta1/gamma/delta (Mus musculus, UniProt P02716+P04756+P04760+P09690); assay: Inhibition of recombinant embryonic mouse muscle Nicotinic Acetylcholine Receptor (3 oocytes); type: cell-based, Oocyte
Method in brief: (§1)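 Torpedo or embryonic mouse muscle nAChRs in Xenopus oocytes, two-electrode clamp at -70 mV, 20–22 °C, low-Ca ND-96 (0.3 mM CaCl2) without propylene glycol; drug coapplied 5 s with 10 μM acetylcholine after stable response; fit to single-site inhibition equation; reversibility after 5 min wash.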

[4] = target: T1, GABA-A receptor; alpha-1/beta-2/gamma-2 (Homo sapiens) (UniProt P14867+P47870+P18507); assay: Maximum response for enhancement of currents elicited by GABA at EC5 (6-12 uM); type: functional
[5] = target: T1, GABA-A receptor; alpha-1/beta-2/gamma-2 (Homo sapiens); assay: Maximum activation of Gamma-aminobutyric acid A receptor in the absence of GABA compared to 1 mM GABA; type: functional
Method in brief: (§2)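 Oocytes expressing GABA_A receptors, two-electrode clamp at -50 mV, 20–22 °C, ND-96 pH 7.6; drug applied without GABA, stocks in 35% propylene glycol (superfusate ≤170 mM). […] Washout up to 15 min.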

[6] = Anesthetic potency, Concentration for loss of righting reflexes (LORR) in Rana temporaria; type: functional, frog
[7] = target: T1, GABA-A receptor; alpha-1/beta-2/gamma-2 (Homo sapiens); assay: Hill coefficient for enhancement of currents elicited by GABA at EC5 (6-12 uM); type: functional
[8] = target: T1, GABA-A receptor; alpha-1/beta-2/gamma-2 (Homo sapiens); assay: (§3) Direct activation of Gamma-aminobutyric acid A receptor in the absence of GABA; type: functional; method in brief: as §2
[9] = Anesthetic potency, Concentration for loss of righting reflexes (LORR) in Xenopus tadpoles; type: functional, frog
Method in brief: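 Pre-limb bud Xenopus tadpoles (1.5–2 cm), groups of 5–10 in oxygenated 5 mM Tris-HCl pH 7.4, low light; drug from buffer or ethanol stock (final ethanol ≤5 mM). Tipped at 30–40 min; no righting within 5 s = LORR. Pooled groups of 10–20; quantal curves by Waud method; SD reported.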

[10] = target: T2, Acetylcholine receptor (Torpedo californica, UniProt P02710+P02712+P02714+P02718); assay: (§4) Inhibition of currents when compound wascoapplied with acetylcholine to recombinant Torpedo nAcChoR (from 6 oocytes); type: functional, cell-based, Oocyte; method in brief: as §1
[11] = system: Torpedo; assay: Concentration that reduced photoincorporation of [3H]azietomidate into the alpha and beta subunits of the nAcChoR in membranes of Torpedo electric organ; type: functional
Method in brief: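 Torpedo californica nAChR-rich membranes, 2 mg/mL in Torpedo saline pH 7.0 with 1 mM oxidized glutathione, with 0.9 μM [3H]azietomidate, ± 300 μM carbamylcholine, ± R-etomidate; irradiated at 4 °C, 6 min at 254 nm or 25 min at 365 nm; 8% SDS-PAGE, fluorography, excised bands counted by scintillation.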

[12] = target: T1, GABA-A receptor; alpha-1/beta-2/gamma-2 (Homo sapiens); assay: Maximum activation of Gamma-aminobutyric acid A receptor in the absence of GABA compared to GABA response; type: functional; method in brief: as §2
[13] = target: T1, GABA-A receptor; alpha-1/beta-2/gamma-2 (Homo sapiens); assay: Maximum levels of enhancement of currents from alpha-1-beta-2-gamma-2L-subunit of GABA receptor elicited by low concentrations of GABA; type: functional
[14] = target: T3, GABA-A receptor; alpha-1/beta-2/gamma-2 (Homo sapiens, UniProt P14867+P18507+P47870); assay: Ability to enhance currents from alpha-1-beta-2-gamma-2L-subunit of GABA receptor elicited by low concentrations of GABA; type: functional
T3 sequence (P14867 whole entry): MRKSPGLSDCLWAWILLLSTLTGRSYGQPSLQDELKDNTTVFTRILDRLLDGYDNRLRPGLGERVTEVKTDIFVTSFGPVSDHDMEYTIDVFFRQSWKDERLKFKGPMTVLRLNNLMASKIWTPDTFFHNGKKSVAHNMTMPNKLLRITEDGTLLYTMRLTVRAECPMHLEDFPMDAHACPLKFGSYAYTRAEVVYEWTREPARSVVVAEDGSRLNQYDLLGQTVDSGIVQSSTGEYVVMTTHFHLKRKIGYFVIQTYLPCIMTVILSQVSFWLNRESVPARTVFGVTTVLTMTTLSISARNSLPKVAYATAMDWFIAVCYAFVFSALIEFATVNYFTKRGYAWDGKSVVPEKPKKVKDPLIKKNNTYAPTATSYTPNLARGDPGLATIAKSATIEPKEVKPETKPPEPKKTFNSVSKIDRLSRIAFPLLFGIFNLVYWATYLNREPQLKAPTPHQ
T3 sequence (P47870 whole entry): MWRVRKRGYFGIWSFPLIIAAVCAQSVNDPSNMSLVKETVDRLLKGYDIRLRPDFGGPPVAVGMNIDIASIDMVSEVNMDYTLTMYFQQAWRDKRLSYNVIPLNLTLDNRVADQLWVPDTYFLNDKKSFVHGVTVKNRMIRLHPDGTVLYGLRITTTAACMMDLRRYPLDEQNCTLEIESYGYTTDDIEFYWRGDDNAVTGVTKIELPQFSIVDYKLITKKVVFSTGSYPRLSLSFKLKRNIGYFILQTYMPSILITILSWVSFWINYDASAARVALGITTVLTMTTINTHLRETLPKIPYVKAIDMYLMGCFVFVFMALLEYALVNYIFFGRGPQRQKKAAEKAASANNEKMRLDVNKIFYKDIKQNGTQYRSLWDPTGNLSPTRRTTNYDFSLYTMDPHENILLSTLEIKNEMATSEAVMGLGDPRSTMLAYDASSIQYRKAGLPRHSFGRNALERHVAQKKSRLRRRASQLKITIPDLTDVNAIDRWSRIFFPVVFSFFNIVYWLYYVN
T3 sequence (P18507 whole entry): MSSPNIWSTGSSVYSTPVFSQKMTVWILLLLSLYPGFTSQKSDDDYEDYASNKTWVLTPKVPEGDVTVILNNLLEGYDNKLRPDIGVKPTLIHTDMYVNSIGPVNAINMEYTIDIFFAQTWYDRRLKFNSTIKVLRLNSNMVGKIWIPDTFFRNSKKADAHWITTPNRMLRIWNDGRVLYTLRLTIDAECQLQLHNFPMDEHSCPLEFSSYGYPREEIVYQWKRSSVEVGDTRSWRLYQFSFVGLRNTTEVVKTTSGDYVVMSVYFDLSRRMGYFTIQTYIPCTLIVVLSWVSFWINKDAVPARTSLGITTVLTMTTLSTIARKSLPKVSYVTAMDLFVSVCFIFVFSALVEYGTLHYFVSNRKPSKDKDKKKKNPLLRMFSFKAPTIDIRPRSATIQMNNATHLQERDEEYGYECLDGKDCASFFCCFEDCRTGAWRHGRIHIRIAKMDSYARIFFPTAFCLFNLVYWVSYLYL

[15] = target: T3, GABA-A receptor; alpha-1/beta-2/gamma-2; assay: as §3; type: functional
[16] = target: T3, GABA-A receptor; alpha-1/beta-2/gamma-2; assay: Enhancement of currents elicited by GABA at EC5 (6-12 uM); type: functional
[17] = target: T2, Acetylcholine receptor; assay: as §4; type: cell-based, Oocyte; method in brief: as §1
[18] = target: T3, GABA-A receptor; alpha-1/beta-2/gamma-2; assay: Inhibition of currents elicited by GABA at EC5 (6-12 uM); type: functional
[19] = target: T4, GABA-A receptor; anion channel (Rattus norvegicus) (UniProt O09028+P15431+P18506+P18508+P19969+P20236+P23574+P23576+P28471+P28473+P30191+P62813+P63079+P63138+Q91ZM7+Q9ES14); assay: Inhibition of [35S]TBPS binding to rat brain membranes at 100 uM (Range = 80-90%); type: cell membranes; conditions: Membrane
[20] = target: GABA-A receptor; anion channel; assay: Inhibition of [35S]TBPS binding to rat brain membranes; type: cell membranes, Membrane
[21] = target: T4, GABA-A receptor; anion channel (Rattus norvegicus); assay: Inhibition of [35S]TBPS binding to rat brain membranes at 100 uM; type: cell membranes; conditions: Membrane
[22] = target: T1, GABA-A receptor; alpha-1/beta-2/gamma-2 (Homo sapiens); assay: Maximum activation of Gamma-aminobutyric acid A receptor compared to maximal control GABA current at >320 uM; type: functional

T2 sequence (P02710 whole entry): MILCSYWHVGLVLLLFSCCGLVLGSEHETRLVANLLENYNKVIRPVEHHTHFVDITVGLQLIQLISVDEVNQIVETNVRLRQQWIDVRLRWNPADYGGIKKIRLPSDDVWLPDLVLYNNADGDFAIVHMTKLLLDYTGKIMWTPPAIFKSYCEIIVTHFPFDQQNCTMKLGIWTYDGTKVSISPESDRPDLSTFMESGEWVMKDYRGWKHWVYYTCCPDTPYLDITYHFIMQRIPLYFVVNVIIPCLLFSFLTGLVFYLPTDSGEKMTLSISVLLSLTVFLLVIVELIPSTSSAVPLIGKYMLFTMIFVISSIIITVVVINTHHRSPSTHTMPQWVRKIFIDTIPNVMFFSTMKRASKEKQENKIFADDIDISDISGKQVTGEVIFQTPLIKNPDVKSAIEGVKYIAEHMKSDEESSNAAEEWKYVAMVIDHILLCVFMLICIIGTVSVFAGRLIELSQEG
T2 sequence (P02712 whole entry): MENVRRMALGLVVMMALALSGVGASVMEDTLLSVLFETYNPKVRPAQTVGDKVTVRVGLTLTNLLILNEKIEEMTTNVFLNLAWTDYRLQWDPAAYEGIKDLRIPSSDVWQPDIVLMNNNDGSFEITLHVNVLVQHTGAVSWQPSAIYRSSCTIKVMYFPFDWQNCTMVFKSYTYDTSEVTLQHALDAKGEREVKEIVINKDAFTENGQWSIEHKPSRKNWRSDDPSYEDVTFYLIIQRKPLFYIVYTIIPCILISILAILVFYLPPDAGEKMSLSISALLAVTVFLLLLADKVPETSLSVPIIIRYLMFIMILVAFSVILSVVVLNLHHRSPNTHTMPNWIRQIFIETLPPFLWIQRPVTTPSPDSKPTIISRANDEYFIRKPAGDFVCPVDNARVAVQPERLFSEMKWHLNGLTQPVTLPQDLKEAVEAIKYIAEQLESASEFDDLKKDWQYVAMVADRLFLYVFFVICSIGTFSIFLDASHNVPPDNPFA
T2 sequence (P02718 whole entry): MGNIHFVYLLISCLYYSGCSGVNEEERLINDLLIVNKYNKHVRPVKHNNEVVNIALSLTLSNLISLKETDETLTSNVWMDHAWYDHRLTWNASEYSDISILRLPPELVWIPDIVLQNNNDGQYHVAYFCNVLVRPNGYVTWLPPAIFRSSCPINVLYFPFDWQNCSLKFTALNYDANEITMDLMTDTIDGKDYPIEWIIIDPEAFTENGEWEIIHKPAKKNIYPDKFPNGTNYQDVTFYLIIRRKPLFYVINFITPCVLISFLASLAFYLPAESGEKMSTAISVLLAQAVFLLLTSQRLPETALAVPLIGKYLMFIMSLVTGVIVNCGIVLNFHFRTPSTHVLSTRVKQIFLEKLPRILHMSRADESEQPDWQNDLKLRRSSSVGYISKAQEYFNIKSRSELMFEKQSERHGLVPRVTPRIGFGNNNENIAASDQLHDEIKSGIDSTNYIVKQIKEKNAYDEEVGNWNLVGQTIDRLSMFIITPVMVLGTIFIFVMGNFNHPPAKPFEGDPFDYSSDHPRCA
T2 sequence (P02714 whole entry): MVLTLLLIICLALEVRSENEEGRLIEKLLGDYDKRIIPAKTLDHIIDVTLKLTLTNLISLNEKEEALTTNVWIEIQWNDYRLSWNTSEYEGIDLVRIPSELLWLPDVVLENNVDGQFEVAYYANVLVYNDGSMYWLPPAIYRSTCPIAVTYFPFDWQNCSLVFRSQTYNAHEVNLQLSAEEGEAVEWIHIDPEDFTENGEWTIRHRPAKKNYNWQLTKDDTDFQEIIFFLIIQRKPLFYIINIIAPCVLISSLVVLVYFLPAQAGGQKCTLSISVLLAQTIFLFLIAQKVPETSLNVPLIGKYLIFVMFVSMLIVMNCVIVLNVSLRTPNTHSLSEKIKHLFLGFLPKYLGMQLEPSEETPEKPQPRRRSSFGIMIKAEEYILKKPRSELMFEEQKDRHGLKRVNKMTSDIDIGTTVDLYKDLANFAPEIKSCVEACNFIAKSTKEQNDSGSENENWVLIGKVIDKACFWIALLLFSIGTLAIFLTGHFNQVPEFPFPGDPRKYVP
Sequence of Nicotinic acetylcholine receptor alpha1/beta1/gamma/delta (P04756 whole entry): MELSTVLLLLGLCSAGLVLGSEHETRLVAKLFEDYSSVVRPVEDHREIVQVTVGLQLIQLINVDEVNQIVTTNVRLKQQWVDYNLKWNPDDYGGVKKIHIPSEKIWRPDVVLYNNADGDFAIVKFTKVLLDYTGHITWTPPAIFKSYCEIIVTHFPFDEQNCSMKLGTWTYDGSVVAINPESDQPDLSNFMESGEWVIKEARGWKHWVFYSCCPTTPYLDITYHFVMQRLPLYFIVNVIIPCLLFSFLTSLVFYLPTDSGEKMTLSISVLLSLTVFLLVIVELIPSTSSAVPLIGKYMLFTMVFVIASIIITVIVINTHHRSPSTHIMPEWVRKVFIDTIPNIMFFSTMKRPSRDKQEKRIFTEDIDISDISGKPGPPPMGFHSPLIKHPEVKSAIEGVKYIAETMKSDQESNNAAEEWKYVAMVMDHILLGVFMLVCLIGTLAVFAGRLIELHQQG
Sequence of Nicotinic acetylcholine receptor alpha1/beta1/gamma/delta (P09690 whole entry): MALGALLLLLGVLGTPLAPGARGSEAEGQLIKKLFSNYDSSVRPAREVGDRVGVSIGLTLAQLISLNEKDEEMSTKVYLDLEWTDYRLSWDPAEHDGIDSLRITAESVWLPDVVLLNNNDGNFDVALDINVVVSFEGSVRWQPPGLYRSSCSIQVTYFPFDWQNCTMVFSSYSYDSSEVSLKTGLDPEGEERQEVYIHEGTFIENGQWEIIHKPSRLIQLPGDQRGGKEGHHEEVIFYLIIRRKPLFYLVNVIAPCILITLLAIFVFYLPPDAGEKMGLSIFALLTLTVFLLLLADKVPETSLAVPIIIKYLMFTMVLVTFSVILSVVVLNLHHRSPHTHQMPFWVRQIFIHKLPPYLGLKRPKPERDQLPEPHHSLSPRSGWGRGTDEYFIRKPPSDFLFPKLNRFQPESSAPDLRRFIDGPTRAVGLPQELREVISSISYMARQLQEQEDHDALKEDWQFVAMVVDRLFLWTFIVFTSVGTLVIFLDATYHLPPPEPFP
Sequence of Nicotinic acetylcholine receptor alpha1/beta1/gamma/delta (P02716 whole entry): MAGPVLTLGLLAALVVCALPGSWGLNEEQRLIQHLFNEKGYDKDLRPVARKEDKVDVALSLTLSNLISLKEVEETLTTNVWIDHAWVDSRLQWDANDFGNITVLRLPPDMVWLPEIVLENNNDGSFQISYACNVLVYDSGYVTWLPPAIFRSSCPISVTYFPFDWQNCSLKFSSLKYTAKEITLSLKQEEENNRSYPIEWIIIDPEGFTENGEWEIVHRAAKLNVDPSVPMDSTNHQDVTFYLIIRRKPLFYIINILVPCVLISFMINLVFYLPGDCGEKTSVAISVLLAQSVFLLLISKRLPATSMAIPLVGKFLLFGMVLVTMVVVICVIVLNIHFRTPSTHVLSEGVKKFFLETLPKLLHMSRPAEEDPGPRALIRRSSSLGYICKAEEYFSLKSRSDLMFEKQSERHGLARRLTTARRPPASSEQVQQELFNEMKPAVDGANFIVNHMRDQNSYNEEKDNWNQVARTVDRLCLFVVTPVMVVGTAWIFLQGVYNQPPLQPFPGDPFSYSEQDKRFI
Sequence of Nicotinic acetylcholine receptor alpha1/beta1/gamma/delta (P04760 whole entry): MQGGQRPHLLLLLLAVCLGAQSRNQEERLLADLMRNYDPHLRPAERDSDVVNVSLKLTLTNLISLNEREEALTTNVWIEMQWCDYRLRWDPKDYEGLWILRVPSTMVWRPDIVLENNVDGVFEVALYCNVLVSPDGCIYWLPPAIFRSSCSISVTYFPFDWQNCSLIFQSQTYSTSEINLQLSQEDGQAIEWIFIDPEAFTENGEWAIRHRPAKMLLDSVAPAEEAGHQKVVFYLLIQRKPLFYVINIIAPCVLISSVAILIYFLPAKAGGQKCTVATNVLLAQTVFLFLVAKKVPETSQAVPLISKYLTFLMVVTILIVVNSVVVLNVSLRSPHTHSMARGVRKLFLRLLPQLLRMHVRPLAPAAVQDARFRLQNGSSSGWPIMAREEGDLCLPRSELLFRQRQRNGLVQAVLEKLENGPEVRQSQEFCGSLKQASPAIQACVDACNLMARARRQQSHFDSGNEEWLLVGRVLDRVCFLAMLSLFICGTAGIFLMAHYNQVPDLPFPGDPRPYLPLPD

CC(c1ccccc1)n1cncc1C(=O)OCCC1(C)N=N1 (stereo unspecified) [AZIETOMIDATE]
Partition coefficient [1]: 3600 | solubility [2]: 540 µM (≈ 161 µg/mL) | IC50 [3]: 25 µM

CCOC(=O)c1cncn1[C@@H](C)c1ccccc1 [S-ETOMIDATE]
Max response [4]: 110% | Emax [5]: 2.9% | EC50 [6]: 57 µM | nH [7]: 1.9 | Concentration [8]: 100 µM

CCOC(=O)c1cncn1[C@H](C)c1ccccc1 [ETOMIDATE]
EC50 [9]: 2.3 µM | IC50 [10]: 41 µM | Concentration [11]: 300 µM | Max response [4]: 110% | Emax [12]: 18% | EC50 [6]: 3.4 µM | nH [7]: 1.2 | Emax [13]: 127% | IC50 [3]: 50 µM

C[C@H](c1ccccc1)n1cncc1C(=O)OCCC1(C)N=N1
EC50 [9]: 2.2 µM | Max response [4]: 94% | EC50 [14]: 1.2 µM | Emax [12]: 14% | EC50 [15]: 37 µM | nH [7]: 1.5 | Emax [13]: 127% | EC50 [16]: 2 µM | IC50 [17]: 23 µM | IC50 [18]: 104 µM | inhibition [19]: < 90% | IC50 [20]: 4.9 µM

C[C@@H](c1ccccc1)n1cncc1C(=O)OCCC1(C)N=N1
EC50 [9]: 14 µM | Max response [4]: 94% | inhibition [21]: 60% | nH [7]: 1.6 | EC50 [16]: 20 µM | IC50 [18]: 66.3 µM | Emax [22]: 0.5%
